Results on 18 compounds are retold here after ChEMBL document CHEMBL4251549, “Design, synthesis and biological evaluation of nitrogen-containing macrocyclic bisbibenzyl derivatives as potent anticancer agents by targeting the lysosome” (Eur J Med Chem, 2017).

Where a name gives a salt, the structure may show the parent alone.

Common to all, as to format: functional, cell-based
One assay has as its system A549. Put plainly: Antiproliferative activity in human A549 cells after 48 hrs by MTT assay. Conditions: A549, 48 h. The method, boiled down: (§1)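 Cells exposed to compound for 48 h. Viability read by MTT, with absorbance of the solubilised MTT product at 570 nm. IC50 derived from at least three independent experiments.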
In the next assay the test system is MCF7. Put plainly: Antiproliferative activity in human MCF7 cells after 48 hrs by MTT assay. Conditions: MCF7, 48 h. The method, boiled down:
as §1
(In general: Tetrazolium assays rely on reduction of a dye to a coloured formazan, in cell work by metabolically active cells.)

In a further assay the test system is K562. Put plainly: Antiproliferative activity in human K562 cells after 48 hrs by MTT assay. Conditions: K562, 48 h. The method, boiled down:
as §1

For the compound `Oc1ccc2cc1Oc1ccc(cc1)CCc1cccc(OCCN3CCCC3)c1-c1ccc(cc1O)CC2`, the IC50 – broadly, the concentration that gives 50% inhibition – in the assay with A549 was 2.02 µM; in the assay with MCF7, 2.42 µM; in the assay with K562, 2.22 µM.
For `Oc1ccc2cc1Oc1ccc(cc1)CCc1cccc(OCCCN3CCCC3)c1-c1ccc(cc1O)CC2`, in that order: 4.53 µM, 3.68 µM and 2.94 µM.
The matching figures for `CN(C)CCCOc1cccc2c1-c1ccc(cc1O)CCc1ccc(O)c(c1)Oc1ccc(cc1)CC2`: 1.99 µM, 3.25 µM and 2.61 µM.
For `Oc1cc2ccc1-c1c(ccc(CN3CCN(Cc4ccccc4)CC3)c1O)CCc1ccc(cc1)Oc1cc(cc(CN3CCN(Cc4ccccc4)CC3)c1O)CC2`, in that order: over 20 µM, over 20 µM and over 20 µM.
In the case of `Oc1ccc2cc1Oc1ccc(cc1)CCc1ccc(CN3CCCCC3)c(O)c1-c1ccc(cc1O)CC2`, the concentration for half-maximal inhibition (IC50) in the assay on A549 was determined as 7.12 µM; with MCF7, 5.07 µM; in the assay with K562, 5.88 µM.
The matching figures for `Oc1cc2ccc1-c1c(ccc(CN3CCSCC3)c1O)CCc1ccc(cc1)Oc1cc(cc(CN3CCSCC3)c1O)CC2`: 10.2 µM, 9.25 µM and 8.35 µM.
For `CN1CCN(Cc2cc3cc(c2O)Oc2ccc(cc2)CCc2ccc(CN4CCN(C)CC4)c(O)c2-c2ccc(cc2O)CC3)CC1`, the IC50 in the assay on A549 came to 2.16 µM; with MCF7 it was 2.89 µM; with K562, 3.32 µM.
The matching figures for `COc1ccc(N2CCN(Cc3ccc4c(c3O)-c3ccc(cc3O)CCc3ccc(O)c(c3)Oc3ccc(cc3)CC4)CC2)cc1`: over 20 µM, over 20 µM and over 20 µM.
The matching figures for `CCN(CC)CCOc1ccc2cc1Oc1ccc(cc1)CCc1cccc(OCCN(CC)CC)c1-c1ccc(cc1OCCN(CC)CC)CC2`: 0.78 µM, 0.56 µM and 0.65 µM.
The matching figures for `CCCCN(CCCC)Cc1ccc2c(c1O)-c1ccc(cc1O)CCc1ccc(O)c(c1)Oc1ccc(cc1)CC2`: over 20 µM, over 20 µM and over 20 µM.
For `CCCCN(CCCC)Cc1cc2cc(c1O)Oc1ccc(cc1)CCc1ccc(CN(CCCC)CCCC)c(O)c1-c1ccc(cc1O)CC2`, the 50% inhibitory concentration (IC50) with A549, with MCF7 and with K562 was over 20 µM in each case.
In the case of `c1cc2c(c(OCCN3CCCCC3)c1)-c1ccc(cc1OCCN1CCCCC1)CCc1ccc(OCCN3CCCCC3)c(c1)Oc1ccc(cc1)CC2`, the values for the half-maximal inhibitory concentration (IC50) in the assay on A549, with MCF7 and in the assay with K562 were 0.97 µM, 0.24 µM and 0.56 µM, respectively.
The matching figures for `COCCN(CCOC)Cc1ccc2c(c1O)-c1ccc(cc1O)CCc1ccc(O)c(c1)Oc1ccc(cc1)CC2`: over 20 µM, over 20 µM and over 20 µM.
For `CC(=O)Nc1cc2cc(c1O)Oc1ccc(cc1)CCc1cccc(O)c1-c1ccc(cc1O)CC2`, the IC50 with A549, in the assay with MCF7 and with K562 was over 20 µM throughout.
Take `CCN(CC)CCOc1cccc2c1-c1ccc(cc1O)CCc1ccc(O)c(c1)Oc1ccc(cc1)CC2`: the IC50 in the assay on A549 stood at 1.87 µM; in the assay on MCF7 it was 2.73 µM; in the assay on K562 it was 2.23 µM.
For `COc1cccc2c1C(=O)c1c(O)c3c(c(O)c1C2=O)C[C@@](O)(C(=O)CO)C[C@@H]3O[C@H]1C[C@H](N)[C@H](O)[C@H](C)O1` [DOXORUBICIN HYDROCHLORIDE], in that order: 1.45 µM, 2.3 µM and 0.61 µM.
Consider `Oc1ccc2cc1Oc1ccc(cc1)CCc1cccc(OCCN3CCOCC3)c1-c1ccc(cc1O)CC2`, for which the values for the IC50 in the assay on A549, in the assay on MCF7 and in the assay on K562 were 7.49 µM, 5.02 µM and 10.1 µM, respectively.
For `O=[N+]([O-])c1cc2cc(c1O)Oc1ccc(cc1)CCc1cccc(O)c1-c1ccc(cc1O)CC2`, in that order: over 20 µM, over 20 µM and over 20 µM.
